Experimental data: ChEMBL document CHEMBL3286252, “Synthesis, biological evaluation and structure-activity relationship of new GABA uptake inhibitors, derivatives of 4-aminobutanamides” (Eur J Med Chem, 2014)
Calls of active or inactive are those of the source.

Key:
Mus musculus [1] = assay: Anticonvulsant activity against pentylenetetrazole-induced seizure in albino Swiss (CD-1) mouse assessed as decrease in seizure episodes at 100 mg/kg, ip administered 60 mins prior to PTZ challenge; type: functional; settings: route intraperitoneal
Summary of the method: (§1)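 Male CD-1 mice, 18–22 g, given compound or vehicle i.p. 60 min before PTZ 100 mg/kg s.c. Each mouse observed alone for 30 min for clonic seizures: whole-body clonus over 3 s with loss of righting reflex. Read-outs: latency to first clonus, number of seizure episodes, and deaths within 30 min. Groups of 7–10 mice, compared with vehicle.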

Mus musculus [2] = assay: Anticonvulsant activity against pentylenetetrazole-induced seizure in albino Swiss (CD-1) mouse assessed as delay in onset of seizures at 100 mg/kg, ip administered 60 mins prior to PTZ challenge; type: functional; settings: route intraperitoneal; summary of the method: as §1
Mus musculus [3] = assay: Anticonvulsant activity against pentylenetetrazole-induced seizure in albino Swiss (CD-1) mouse assessed as decrease in mortality rate at 100 mg/kg, ip administered 60 mins prior to PTZ challenge; type: functional; settings: route intraperitoneal; summary of the method: as §1
Mus musculus [4] = assay: Anticonvulsant activity against pilocarpine-induced seizure in albino Swiss (CD-1) mouse assessed as prolongation of latency time to seizures at 100 mg/kg, ip administered 60 mins before pilocarpine challenge; type: functional; settings: route intraperitoneal
Summary of the method: (§2)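 CD-1 mice received compound or vehicle (1% Tween 80) i.p. 60 min before pilocarpine 400 mg/kg i.p. Scopolamine butylbromide 1 mg/kg i.p. was given 45 min before pilocarpine. 7–8 mice per group; Student's t-test versus vehicle; mean ± SEM.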

Mus musculus [5] = assay: Anticonvulsant activity against pilocarpine-induced seizure in albino Swiss (CD-1) mouse assessed as prolongation of latency time to death at 100 mg/kg, ip administered 60 mins before pilocarpine challenge; type: functional; settings: route intraperitoneal
Summary of the method: (§3)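 Male CD-1 mice dosed i.p. with compound or vehicle (1% Tween 80). Scopolamine butylbromide 1 mg/kg i.p. given 45 min before pilocarpine; pilocarpine 400 mg/kg i.p. given 60 min after compound. Observed 1 h. Latency to tonic-clonic seizure and latency to death recorded, cut-off 60 min. 7–8 mice per group, mean ± SEM, Student's t-test against vehicle.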

Mus musculus [6] = assay: Anticonvulsant activity against pilocarpine-induced seizure in albino Swiss (CD-1) mouse assessed as prolongation of latency time to seizures at 200 mg/kg, ip administered 60 mins before pilocarpine challenge; type: functional; settings: route intraperitoneal; summary of the method: as §2
Mus musculus [7] = assay: Anticonvulsant activity against pilocarpine-induced seizure in albino Swiss (CD-1) mouse assessed as prolongation of latency time to death at 200 mg/kg, ip administered 60 mins before pilocarpine challenge; type: functional; settings: route intraperitoneal; summary of the method: as §3
Mus musculus [8] = assay: Antidepressant-like activity in albino Swiss (CD-1) mouse assessed as reduction in immobility time at 15 mg/kg, ip by forced swim test; type: functional; settings: route intraperitoneal
Summary of the method: (§4)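 Compound or vehicle was given i.p. 60 min before the test. Each mouse was placed for 6 min in a glass cylinder (25 cm high, 10 cm diameter) holding 10 cm of water at 23–25 C. Immobility, meaning passive floating, was timed over the final 4 min. 7–8 mice per group; ANOVA with Dunnett's test.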

Mus musculus [9] = assay: Antidepressant-like activity in albino Swiss (CD-1) mouse assessed as reduction in immobility time at 30 mg/kg, ip by forced swim test; type: functional; settings: route intraperitoneal; summary of the method: as §4
Mus musculus [10] = assay: Antinociceptive activity in ip dosed albino Swiss (CD-1) mouse measured after 60 mins by hot plate test; type: functional, organism-based
[11] = biological target: T1, GABA transporter 2 (Mus musculus) (UniProt P31651); assay: Inhibition of mouse GAT2 expressed in HEK293 cells assessed as decrease in [3H]GABA uptake; type: cell-based; settings: concentration not given here
T1 sequence (whole entry): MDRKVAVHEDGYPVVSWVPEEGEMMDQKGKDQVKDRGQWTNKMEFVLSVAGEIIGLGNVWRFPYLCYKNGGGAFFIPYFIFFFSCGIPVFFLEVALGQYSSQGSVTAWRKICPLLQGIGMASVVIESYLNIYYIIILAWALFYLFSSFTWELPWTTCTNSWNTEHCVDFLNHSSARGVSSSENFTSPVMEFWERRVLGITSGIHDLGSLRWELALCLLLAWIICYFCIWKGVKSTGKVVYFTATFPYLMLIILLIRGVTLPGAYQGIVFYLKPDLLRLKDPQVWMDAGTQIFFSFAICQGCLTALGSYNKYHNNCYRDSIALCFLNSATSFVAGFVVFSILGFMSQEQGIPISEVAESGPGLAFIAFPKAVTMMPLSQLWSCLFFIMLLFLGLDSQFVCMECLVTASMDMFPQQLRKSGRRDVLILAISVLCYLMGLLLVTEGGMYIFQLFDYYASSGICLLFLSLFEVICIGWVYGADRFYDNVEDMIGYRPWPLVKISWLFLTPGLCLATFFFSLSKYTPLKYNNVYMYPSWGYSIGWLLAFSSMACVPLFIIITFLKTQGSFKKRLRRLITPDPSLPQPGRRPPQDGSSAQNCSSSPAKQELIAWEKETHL

Mus musculus [12] = assay: Anticonvulsant activity in albino Swiss (CD-1) mouse assessed as current intensity required to induce 50% tonic hind limb extensions at 100 mg/kg, ip after 60 mins by electroconvulsive threshold test (reference value: 6.61 mA); type: functional, Hindlimb; settings: route intraperitoneal

Row | Compound | inhibition in vivo at 100 mg/kg (Mus musculus [1]) | Activity (Mus musculus [2]) | inhibition in vivo at 100 mg/kg (Mus musculus [3]) | Activity (Mus musculus [4]) | Activity (Mus musculus [5]) | Activity (Mus musculus [6]) | Activity (Mus musculus [7]) | inhibition in vivo at 15 mg/kg (Mus musculus [8]) | inhibition in vivo at 30 mg/kg (Mus musculus [9]) | Activity (Mus musculus [10]) | inhibition [11] | CS50 (Mus musculus [12])
1 | CCC1(C)CC(=O)NC1=O (configuration not stated) [ETHOSUXIMIDE] | 64% | 120% | 75% | – | – | – | – | – | – | – | – | –
2 | COc1ccc(C(OCCN2CCC[C@H](C(=O)O)C2)(c2ccc(OC)cc2)c2ccc(OC)cc2)cc1 | – | – | – | 158% | 243.8% | 258.9% | 202.7% | 12.1% | 19.9% | inactive | 56% | 7.95 mA
